Assay results: publication PMC11319934 (PNAS Nexus, 2024)
Bridge positions count the residues as written; N and C are the ends. Square brackets hold non-standard residues; d marks the D form. Peptide text beside a SMILES is read from it. * marks the point of attachment. X1 = CN(C)c1ccc2c(-c3ccc(C(=O)*)cc3C(=O)[O-])c3ccc(=[N+](C)C)cc-3oc2c1; R5 = C=CCCC[C@@](C)(N)C(=O)O; S5 = C=CCCC[C@](C)(N)C(=O)O

Assays:
[1] = target: T1, biotin-MED25^CMIDM/His-MYC3-FLAG complex (Arabidopsis thaliana, UniProt Q9FIP9); assay: AlphaLISA inhibitory assay MED25CMIDM/MYC3; format: biochemical
T1 sequence (Q9FIP9 44-238): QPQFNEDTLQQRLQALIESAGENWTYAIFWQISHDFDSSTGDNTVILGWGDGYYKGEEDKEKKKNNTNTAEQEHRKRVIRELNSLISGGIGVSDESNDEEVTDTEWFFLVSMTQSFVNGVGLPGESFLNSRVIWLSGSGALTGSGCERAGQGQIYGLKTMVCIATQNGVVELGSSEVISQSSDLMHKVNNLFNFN
In short: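 Competition AlphaLISA: biotin-MED25CMIDM (150 nM) with His-MYC3-FLAG (50 nM). TMR-conjugated test peptides titrated 0–3 µM to generate inhibition curves. Run in triplicate; mean and SD reported.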

[2] = tested on: JA-responsive marker genes in Arabidopsis seedlings; assay: RT-qPCR of JA-responsive marker genes in A. thaliana; format: in vivo, Arabidopsis thaliana
In short: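 Col-0 or mutant (e.g. myc234) seedlings grown at 22°C, 16 h light/8 h dark. At 7 days, treated in half-strength MS liquid medium with MeJA (50 µM) and/or test compound (10 µM). Exposure 2 h for AOS, OPR3, MYC2, ORA59 and 8 h for VSP2, PDF1.2, ACT. Total RNA extracted; oligo-dT-primed cDNA; RT-qPCR (n = 4). One-way ANOVA/Tukey's HSD.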

[3] = tested on: M. polymorpha gemmalings (Tak-1); assay: Growth; format: in vivo, Marchantia polymorpha; conditions: Tak-1 gemmalings, 4 (10 µM) with OPDA (50 µM), n = 24
In short: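 Tak-1 gemmalings grown 2 weeks on half-strength Gamborg's B5 with 1% agar, containing OPDA (50 µM) ± test compound (10 µM). Continuous light 50–60 µmol m-2 s-1, 22°C. Plant area measured in mm2 (n = 24). Experiment repeated three times; one-way ANOVA/Tukey's HSD, P < 0.01.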

[4] = target: T2, His-MYC3-FLAG (His6-SUMO-MYC3(44–238)-FLAG) (Arabidopsis thaliana, UniProt Q9FIP9); assay: Fluorescence anisotropy; format: binding
T2 sequence (Q9FIP9 44-238): T1 sequence (Q9FIP9 44-238)

[5] = tested on: OPDA-responsive marker genes in Marchantia gemmalings; assay: RT-qPCR of OPDA-responsive marker genes in M. polymorpha; format: in vivo, Marchantia polymorpha; conditions: 4 (10 µM) with OPDA (50 µM), 6 h
[6] = target: T3, His-EIN3-FLAG (His6-SUMO-EIN3(200–500)-FLAG) (Arabidopsis thaliana, UniProt O24606); assay: Fluorescence anisotropy; format: binding
T3 sequence (O24606 200-500): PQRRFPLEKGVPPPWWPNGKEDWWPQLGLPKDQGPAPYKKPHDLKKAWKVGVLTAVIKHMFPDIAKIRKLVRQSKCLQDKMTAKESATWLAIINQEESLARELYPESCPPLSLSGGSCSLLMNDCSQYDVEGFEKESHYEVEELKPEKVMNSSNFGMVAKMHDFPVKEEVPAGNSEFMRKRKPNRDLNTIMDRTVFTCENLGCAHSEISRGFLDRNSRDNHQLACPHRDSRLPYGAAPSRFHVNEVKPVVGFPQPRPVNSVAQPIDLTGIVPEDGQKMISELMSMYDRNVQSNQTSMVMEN
In short: (§1)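 FA titration at 25°C in 20 mM Tris-HCl pH 8.0, 200 mM NaCl, 10% glycerol, 10% cOmplete EDTA-free, with 2-mercaptoethanol (EIN3/EIL1 family). Protein added dropwise to 100 nM TMR-labelled peptide; His-EIN3-FLAG titrated 0–2 µM. Anisotropy read at ex/em 543/573.5 nm. Each point is the average of three independent measurements. Apparent Kd obtained by nonlinear curve fitting.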

[7] = tested on: His-MpMYC-Y-FLAG (MpMYC-Y(102-299)); assay: Fluorescence anisotropy; format: binding, Marchantia polymorpha; conditions: ratio of Kd of 1 to Kd of the peptide
In short: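 FA titration of 100 nM TMR-labelled peptide with His-MpMYC-Y-FLAG (0–2 µM), added dropwise. Conditions: 25°C, 20 mM Tris-HCl pH 8.0, 200 mM NaCl, 10% glycerol, 10% cOmplete EDTA-free, no 2-mercaptoethanol (MYC family). Read at ex/em 543/573.5 nm, triplicate points. Apparent Kd from nonlinear fitting; values compared as Kd ratios.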

His-EIL1-FLAG = target: T4, His-EIL1-FLAG (Arabidopsis thaliana, UniProt Q9SLH0); assay: Fluorescence anisotropy; format: binding
T4 sequence (Q9SLH0 201-501): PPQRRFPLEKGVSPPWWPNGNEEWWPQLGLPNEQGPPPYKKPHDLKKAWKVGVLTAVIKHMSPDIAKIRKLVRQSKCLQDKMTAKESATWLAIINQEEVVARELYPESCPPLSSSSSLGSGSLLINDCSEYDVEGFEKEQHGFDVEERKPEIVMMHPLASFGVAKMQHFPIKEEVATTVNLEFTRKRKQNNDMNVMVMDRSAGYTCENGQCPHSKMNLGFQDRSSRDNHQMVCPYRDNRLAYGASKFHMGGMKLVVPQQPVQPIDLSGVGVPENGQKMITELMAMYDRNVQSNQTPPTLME
In short: as §1

[8] = tested on: A. thaliana seedlings (Col-0); assay: Root growth of A. thaliana seedlings with MeJA; format: in vivo, Arabidopsis thaliana; conditions: Col-0 seedlings, co-treatment 4 (10 µM) with MeJA (50 µM), n = 15
In short: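 Surface-sterilized Col-0 seeds stratified 2–3 days at 4°C. Grown on half-strength MS plates (2% sucrose, 0.4% gellan gum) with MeJA (50 µM) ± test compound (10 µM), under 16 h light (75 µmol m-2 s-1)/8 h dark at 22°C. Whole-seedling root length measured (n = 15). Repeated three times; one-way ANOVA/Tukey's HSD, P < 0.01.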

[9] = tested on: A. thaliana seedlings (Col-0); assay: Secondary metabolite quantification in A. thaliana; format: in vivo, Arabidopsis thaliana; conditions: Col-0 seedlings, 4 (10 µM) with MeJA (50 µM), 4 days, n = 4, LC/MS
In short: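 7-day-old Col-0 seedlings treated 4 days with MeJA (50 µM) ± test compound (10 µM). Glucobrassicin (i-3ym) and p-coumaroyl agmatine accumulation quantified (n = 4). Experiment repeated three times; one-way ANOVA/Tukey's HSD, P < 0.01.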

CC[C@H](C)[C@H](NC(=O)[C@H](CCCCN)NC(=O)[C@H](CO)NC(=O)[C@@H](NC(=O)[C@]1(C)CCCC=CCCC[C@](C)(NC(=O)[C@H](CCCNC(=N)N)NC(=O)[C@H](Cc2ccccc2)NC(=O)[C@H](CO)NC(=O)[C@H](CCCNC(=N)N)NC(=O)[C@H](CCCNC(=N)N)NC(=O)[C@H](CCCNC(=N)N)NC(=O)[C@H](CC(=O)O)NC(=O)[C@H](CC(C)C)NC(=O)[C@H](Cc2ccccc2)NC(=O)[C@H](CCCCN)NC(=O)[C@H](CCC(N)=O)NC(=O)[C@H](Cc2ccccc2)NC(=O)c2ccc(-c3c4ccc(=[N+](C)C)cc-4oc4cc(N(C)C)ccc34)c(C(=O)[O-])c2)C(=O)N[C@@H]([C@@H](C)CC)C(=O)N[C@@H](CCC(N)=O)C(=O)NCC(=O)N1)[C@@H](C)CC)C(=O)N[C@@H](CC(=O)O)C(=O)N1CCC[C@H]1C(=O)N[C@@H](CCC(=O)O)C(=O)N[C@]1(C)CCCC=CCCC[C@@](C)(C(=O)N[C@@H](CC(C)C)C(=O)N[C@@H](CC(C)C)C(=O)N[C@@H](C)C(=O)N[C@@H](CO)C(=O)N[C@H](C(=O)O)[C@@H](C)O)NC(=O)[C@H](CCCCN)NC(=O)[C@H]([C@@H](C)CC)NC1=O [compound 4] (X1-FQKFLDRRRSFR[S5]IQG[S5]ISKIDPE[R5]IK[S5]LLAST-OH; staple 13-17, 25-28)
Ki [1]: 71 nM | marker gene expression, peptide alone ([2]; 7-day-old Col-0, 4 (10 µM) alone without MeJA, 2 or 8 h): almost no effects | expression of ORA59 and ACT (EIN3/EIL1-marker genes) ([2]; 7-day-old Col-0, 4 (10 µM) with MeJA (50 µM), 2 or 8 h): activated | MeJA-induced expression of MYC-mediated marker genes (VSP2, AOS, OPR3, MYC2) ([2]; 7-day-old Col-0, 4 (10 µM) with MeJA (50 µM), 2 or 8 h, n = 3 or 4): significantly suppressed | expression of PDF1.2 (EIN3/EIL1-mediated marker gene) compared with MeJA alone ([2]; 7-day-old Col-0, 4 (10 µM) with MeJA (50 µM), 8 h): strongly activated | expression pattern of VSP2 and PDF1.2 on myc234 compared to MeJA alone ([2]; MYC triple mutant myc234, 4 (10 µM) with MeJA (50 µM), 8 h, n = 4): did not significantly change | expression pattern of VSP2 and PDF1.2 on ein2-1 compared to MeJA alone ([2]; ein2-1 mutant, 4 (10 µM) with MeJA (50 µM), 8 h, n = 3 or 4): did not significantly change | effect on OPDA growth inhibitory effects (plant area) [3]: partially suppressed | Kd [4]: 5 nM | fold lower Kd with His-MYC3-FLAG than that of 1 ([4]; ratio of Kd of 1 to Kd of the peptide): 42 fold | bioactivity on marker gene expression in MpMYC-Y knockout mutant mpmycy [5]: completely abolished | Kd [6]: 105 nM | fold lower Kd with MpMYC-Y than 1 [7]: 46 fold | Kd (His-EIL1-FLAG): 116 nM | effect on MeJA growth inhibitory effects (root length) [8]: partially suppressed | MeJA-triggered accumulation of p-coumaroyl agmatine (CouAgm) compared to MeJA alone [9]: significantly enhanced | MeJA-triggered glucosinolate (glucobrassicin, i-3ym) accumulation [9]: significantly suppressed
